Data set [1] has as its target D(4) dopamine receptor (Homo sapiens) (UniProt P21917). The experiment in a line: Displacement of [3H]N-methylspiperone from human cloned dopamine D4 receptor. In general terms: Loss of bound radioactivity is the signal in a displacement assay; it reports binding, not function.
Data set [2] is described as follows: Biodistribution in iv dosed baboon heart by dynamic PET imaging analysis. The following applies: papio anubis, in vivo. Format: ADME, organism-based. The procedure, abridged: (§1)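 Female Papio anubis baboons; ketamine 10 mg/kg i.m. induction, then O2/N2O/isoflurane (1–4%). Radiotracer given through a radial arm vein catheter. Dynamic 3D PET over 90 min (55 frames), brain or torso in field of view. Regions of interest drawn on summed images give time-activity curves as decay-corrected %injected dose/cc.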

Data set [3] addresses Alpha-2A adrenergic receptor (Homo sapiens) (UniProt P08913). Put plainly: Displacement of [3H]clonidine from human cloned adrenergic alpha-2a receptor.
Data set [4] addresses Alpha-1B adrenergic receptor (Homo sapiens) (UniProt P35368). Put plainly: Displacement of [3H]prazosin from human cloned adrenergic Alpha-1B receptor.
Data set [5] concerns the target Muscarinic acetylcholine receptor M4 (Homo sapiens) (UniProt P08173). Put plainly: Displacement of [3H]QNB from human cloned muscarinic M4 receptor.
Data set [6] deals with 5-hydroxytryptamine receptor 1A (Homo sapiens) (UniProt P08908). Put plainly: Displacement of [3H]8-OH-DPAT from human cloned 5HT1A receptor.
For data set [7], the target named is Prostaglandin E2 receptor EP3 subtype (Homo sapiens) (UniProt P43115). The experiment in a line: Displacement of [3H]PGE2 from human cloned EP3 receptor.
Data set [8] addresses Histamine H4 receptor (Homo sapiens) (UniProt Q9H3N8). The experiment in a line: Displacement of [3H]histamine from human cloned histamine H4 receptor.
Data set [9] addresses Sodium-dependent noradrenaline transporter (Homo sapiens) (UniProt P23975). The experiment in a line: Displacement of [3H]nisoxetine from human cloned NET.
The target in data set [10] is Muscarinic acetylcholine receptor M2 (Homo sapiens) (UniProt P08172). Put plainly: Displacement of [3H]QNB from human cloned muscarinic M2 receptor.
Data set [11] deals with Histamine H2 receptor (Homo sapiens) (UniProt P25021). Put plainly: Displacement of [3H]Tiotidine from human cloned histamine H2 receptor.
The target of data set [12] is 5-hydroxytryptamine receptor 2B (Homo sapiens) (UniProt P41595). The experiment in a line: Displacement of [3H]LSD from human cloned 5HT2B receptor.
Data set [13] addresses 5-hydroxytryptamine receptor 5A (Homo sapiens) (UniProt P47898). Put plainly: Displacement of [3H]LSD from human cloned 5HT5A receptor.
For data set [14], the target named is 5-hydroxytryptamine receptor 1B (Homo sapiens) (UniProt P28222). Put plainly: Displacement of [3H][…] from human cloned 5HT1B receptor.
Data set [15] addresses 5-hydroxytryptamine receptor 4 (Homo sapiens) (UniProt Q13639). The experiment in a line: Binding affinity to human cloned 5HT4 receptor.
A short description of data set [16]: Biodistribution in iv dosed baboon heart by dynamic PET imaging analysis in presence of metergoline. The data set is classed as ADME, organism-based. The following applies: papio anubis, in vivo. The procedure, abridged: (§2)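 Baboons anesthetized (ketamine i.m., then isoflurane/N2O/O2). […] Dynamic 3D PET for 90 min, brain or torso in view. Region time-activity curves as decay-corrected %ID/cc.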

For data set [17], the target named is 5-hydroxytryptamine receptor 2C (Rattus norvegicus) (UniProt P08909). The experiment in a line: Displacement of [3H]Mesulergine from rat cloned 5HT2C receptor.
Data set [18] addresses D(3) dopamine receptor (Rattus norvegicus) (UniProt P19020). Put plainly: Displacement of [3H]N-methylspiperone from rat cloned dopamine D3 receptor.
In data set [19] the target is Prostaglandin E2 receptor EP4 subtype (Homo sapiens) (UniProt P35408). Put plainly: Displacement of [3H]PGE2 from human cloned EP4 receptor.
Data set [20] concerns the target Delta-type opioid receptor (Homo sapiens) (UniProt P41143). Put plainly: Displacement of [3H]DADLE from human cloned delta opioid receptor.
Data set [21] has as its target Alpha-1A adrenergic receptor (Homo sapiens) (UniProt P35348). Put plainly: Displacement of [3H]prazosin from human cloned adrenergic alpha1A receptor.
In data set [22] the target is 5-hydroxytryptamine receptor 1E (Homo sapiens) (UniProt P28566). The experiment in a line: Displacement of [3H]5-HT from human cloned 5HT1E receptor.
The target of data set [23] is Alpha-2C adrenergic receptor (Homo sapiens) (UniProt P18825). Put plainly: Displacement of [3H]clonidine from human cloned adrenergic alpha2c receptor.
The target of data set [24] is D(1A) dopamine receptor (Homo sapiens) (UniProt P21728). The experiment in a line: Displacement of [3H][…] from human cloned dopamine D1 receptor.
Data set [25] deals with D(2) dopamine receptor (Homo sapiens) (UniProt P14416). The experiment in a line: Displacement of [3H]N-methylspiperone from human cloned dopamine D2 receptor.
The target in data set [26] is 5-hydroxytryptamine receptor 1D (Homo sapiens) (UniProt P28221). The experiment in a line: Displacement of [3H][…] from human cloned 5HT1D receptor.
Data set [27] has as its target 5-hydroxytryptamine receptor 3A (Homo sapiens) (UniProt P46098). The experiment in a line: Displacement of [3H]LY278584 from human cloned 5HT3 receptor.
Data set [28] deals with Kappa-type opioid receptor (Rattus norvegicus) (UniProt P34975). Put plainly: Displacement of [3H]U69593 from rat cloned kappa opioid receptor.
A short description of data set [29]: Plasma protein binding in baboon after 10 mins. Format: ADME, cell-free. Conditions: papio anubis, read-out: PPB; call rule not given here. The procedure, abridged:
(§3)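 Radiotracer in saline added to pooled baboon plasma (from ≥4 animals). Mixed by inversion, incubated 10 min at room temperature. Total activity sampled. Plasma then centrifuged 10 min through a Centrifree ultrafiltration unit and filtrate counted. %unbound = filtrate activity ×100/total activity.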

Data set [30] can be described thus: Drug uptake in iv dosed baboon occipital cortex in presence of citalopram. The following applies: papio anubis, in vivo. The data set is classed as ADME, organism-based. The procedure, abridged:
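Citalopram-HBr 5.0 mg/kg (as free base) in 10 mL saline, filter-sterilized, i.v. bolus 20 min before radiotracer in anesthetized baboons. 90-min dynamic 3D brain PET. Region time-activity curves as decay-corrected %ID/cc.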

The nature of data set [31]: Drug uptake in iv dosed baboon frontal cortex in presence of metergoline. Format: ADME, organism-based. The following applies: papio anubis, in vivo. In a few lines: as §2
Data set [32] can be described thus: Biodistribution in iv dosed baboon gall bladder by dynamic PET imaging analysis. Format: ADME, organism-based. The following applies: papio anubis, in vivo. In a few lines: as §1
Data set [33] in a line: Lipophilicity, log D of compound in phosphate buffer solution at pH 7.4. The data set is classed as physicochemical. The procedure, abridged: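 Formulated radiotracer partitioned between octanol and phosphate buffer pH 7.4: vortexed 2 min, centrifuged 2 min. Octanol layer serially re-extracted with fresh buffer to give six sample sets, each phase well-counted. logD = log(decay-corrected octanol activity ×10/decay-corrected buffer activity) for each set.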

Data set [34] can be described thus: Drug uptake in iv dosed baboon occipital cortex in presence of metergoline. Format: ADME, organism-based. The following applies: papio anubis, in vivo. The procedure, abridged: as §2
The test system of a further data set is Brain. Put plainly: Biodistribution in iv dosed baboon brain after 2 to 10 mins by PET imaging analysis. The following applies: papio anubis, in vivo. The data set is classed as ADME, organism-based. In a few lines:
as §1

Data set [35] in a line: Drug uptake in iv dosed baboon occipital cortex in presence of altanserin. Format: ADME, organism-based. The following applies: papio anubis, in vivo. The procedure, abridged:
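Baboon pretreated with altanserin 0.5 mg/kg, dissolved in 2% HCl in EtOH, diluted with saline to 30 mL, filter-sterilized (final pH ~5.5). Given 15 min before i.v. radiotracer. Anesthetized animal (ketamine, then isoflurane). 90-min dynamic 3D brain PET; region curves as decay-corrected %ID/cc.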

Data set [36] is described as follows: Fraction unbound in baboon plasma after 10 mins. Conditions: papio anubis. Format: ADME, cell-free. In a few lines: as §3

Prostaglandin E2 receptor EP4 subtype (Homo sapiens), sequence (P35408 whole entry): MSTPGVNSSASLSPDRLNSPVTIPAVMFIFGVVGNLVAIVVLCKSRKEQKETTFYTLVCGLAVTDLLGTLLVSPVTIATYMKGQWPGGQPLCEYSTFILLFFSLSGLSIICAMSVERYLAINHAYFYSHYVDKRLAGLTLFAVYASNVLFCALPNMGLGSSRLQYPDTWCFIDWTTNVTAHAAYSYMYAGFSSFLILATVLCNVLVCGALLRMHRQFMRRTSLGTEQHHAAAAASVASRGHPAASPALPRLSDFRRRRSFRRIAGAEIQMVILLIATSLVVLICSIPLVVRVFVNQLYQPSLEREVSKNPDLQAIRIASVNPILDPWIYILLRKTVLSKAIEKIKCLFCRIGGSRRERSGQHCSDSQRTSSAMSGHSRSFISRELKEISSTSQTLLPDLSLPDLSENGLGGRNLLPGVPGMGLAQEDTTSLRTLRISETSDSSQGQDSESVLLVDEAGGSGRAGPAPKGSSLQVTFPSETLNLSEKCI
Sodium-dependent noradrenaline transporter (Homo sapiens), sequence (P23975 whole entry): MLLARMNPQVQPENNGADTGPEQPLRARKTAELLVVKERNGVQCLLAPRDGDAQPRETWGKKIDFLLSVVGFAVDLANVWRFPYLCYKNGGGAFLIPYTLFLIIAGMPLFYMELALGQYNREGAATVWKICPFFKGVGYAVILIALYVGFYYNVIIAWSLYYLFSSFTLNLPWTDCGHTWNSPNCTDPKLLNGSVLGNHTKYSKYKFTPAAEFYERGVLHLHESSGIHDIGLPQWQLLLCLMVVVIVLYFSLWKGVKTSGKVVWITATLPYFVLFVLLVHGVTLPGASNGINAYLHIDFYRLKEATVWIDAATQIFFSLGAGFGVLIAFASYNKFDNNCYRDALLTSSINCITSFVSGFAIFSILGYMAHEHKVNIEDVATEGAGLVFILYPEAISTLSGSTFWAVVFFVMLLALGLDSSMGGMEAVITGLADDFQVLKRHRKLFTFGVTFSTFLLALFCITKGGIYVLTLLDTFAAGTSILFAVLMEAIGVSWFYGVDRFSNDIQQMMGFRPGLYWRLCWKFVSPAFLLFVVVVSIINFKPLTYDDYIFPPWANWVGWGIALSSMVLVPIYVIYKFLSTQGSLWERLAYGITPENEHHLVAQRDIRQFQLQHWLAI
5-hydroxytryptamine receptor 3A (Homo sapiens), sequence (P46098 whole entry): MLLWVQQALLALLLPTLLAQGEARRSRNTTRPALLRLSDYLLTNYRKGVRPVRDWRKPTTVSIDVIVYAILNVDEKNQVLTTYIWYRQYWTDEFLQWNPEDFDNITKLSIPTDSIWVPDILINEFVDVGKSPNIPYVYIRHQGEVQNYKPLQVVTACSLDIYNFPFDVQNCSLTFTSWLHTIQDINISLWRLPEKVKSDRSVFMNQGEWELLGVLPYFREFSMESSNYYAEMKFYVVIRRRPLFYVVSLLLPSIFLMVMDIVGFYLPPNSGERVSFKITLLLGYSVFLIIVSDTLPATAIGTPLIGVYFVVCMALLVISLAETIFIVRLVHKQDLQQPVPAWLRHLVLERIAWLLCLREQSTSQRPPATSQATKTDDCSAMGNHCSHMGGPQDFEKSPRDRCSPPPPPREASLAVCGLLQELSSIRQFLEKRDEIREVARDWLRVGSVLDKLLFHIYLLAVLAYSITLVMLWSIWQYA
Kappa-type opioid receptor (Rattus norvegicus), sequence (P34975 whole entry): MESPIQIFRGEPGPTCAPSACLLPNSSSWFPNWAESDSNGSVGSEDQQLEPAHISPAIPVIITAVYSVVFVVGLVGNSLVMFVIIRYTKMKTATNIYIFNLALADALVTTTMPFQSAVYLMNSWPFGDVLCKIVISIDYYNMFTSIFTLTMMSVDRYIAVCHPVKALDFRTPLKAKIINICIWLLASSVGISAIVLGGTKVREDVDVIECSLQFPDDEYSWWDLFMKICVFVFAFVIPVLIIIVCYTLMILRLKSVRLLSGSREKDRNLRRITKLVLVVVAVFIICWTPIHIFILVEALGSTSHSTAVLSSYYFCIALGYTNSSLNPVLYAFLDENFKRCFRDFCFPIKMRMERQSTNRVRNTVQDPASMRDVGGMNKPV
5-hydroxytryptamine receptor 2C (Rattus norvegicus), sequence (P08909 whole entry): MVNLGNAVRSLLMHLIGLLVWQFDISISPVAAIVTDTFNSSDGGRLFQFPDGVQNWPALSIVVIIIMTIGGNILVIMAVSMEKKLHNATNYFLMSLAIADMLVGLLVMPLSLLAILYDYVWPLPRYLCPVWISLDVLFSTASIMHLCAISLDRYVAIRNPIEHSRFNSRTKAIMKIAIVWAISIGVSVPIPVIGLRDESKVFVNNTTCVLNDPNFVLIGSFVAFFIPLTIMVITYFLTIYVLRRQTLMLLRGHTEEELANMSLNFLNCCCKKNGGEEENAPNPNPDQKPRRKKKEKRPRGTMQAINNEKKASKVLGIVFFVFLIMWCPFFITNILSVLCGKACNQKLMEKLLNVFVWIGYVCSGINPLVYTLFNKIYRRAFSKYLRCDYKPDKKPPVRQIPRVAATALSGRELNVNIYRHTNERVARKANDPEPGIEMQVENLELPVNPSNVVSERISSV
D(1A) dopamine receptor (Homo sapiens), sequence (P21728 whole entry): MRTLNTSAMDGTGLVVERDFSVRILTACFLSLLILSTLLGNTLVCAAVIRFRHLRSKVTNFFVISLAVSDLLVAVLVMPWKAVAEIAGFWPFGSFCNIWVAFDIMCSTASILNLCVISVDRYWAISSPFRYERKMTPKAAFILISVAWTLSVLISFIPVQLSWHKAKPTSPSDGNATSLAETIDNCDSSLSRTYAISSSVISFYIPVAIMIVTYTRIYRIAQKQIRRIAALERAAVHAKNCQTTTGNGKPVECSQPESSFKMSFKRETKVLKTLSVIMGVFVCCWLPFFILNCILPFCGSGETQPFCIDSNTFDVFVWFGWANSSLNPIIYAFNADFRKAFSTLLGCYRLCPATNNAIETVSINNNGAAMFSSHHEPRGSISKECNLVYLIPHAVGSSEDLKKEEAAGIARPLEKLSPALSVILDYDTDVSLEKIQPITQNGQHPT
Delta-type opioid receptor (Homo sapiens), sequence (P41143 whole entry): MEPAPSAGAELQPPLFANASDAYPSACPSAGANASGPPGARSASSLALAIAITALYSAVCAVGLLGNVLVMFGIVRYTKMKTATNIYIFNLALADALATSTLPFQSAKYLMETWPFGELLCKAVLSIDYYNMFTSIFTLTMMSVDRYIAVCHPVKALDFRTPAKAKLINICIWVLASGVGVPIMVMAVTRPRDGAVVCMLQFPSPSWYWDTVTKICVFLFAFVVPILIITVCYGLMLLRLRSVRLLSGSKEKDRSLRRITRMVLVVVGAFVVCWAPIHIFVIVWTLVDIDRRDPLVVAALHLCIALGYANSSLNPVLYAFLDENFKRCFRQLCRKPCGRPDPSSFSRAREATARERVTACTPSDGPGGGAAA
5-hydroxytryptamine receptor 1E (Homo sapiens), sequence (P28566 whole entry): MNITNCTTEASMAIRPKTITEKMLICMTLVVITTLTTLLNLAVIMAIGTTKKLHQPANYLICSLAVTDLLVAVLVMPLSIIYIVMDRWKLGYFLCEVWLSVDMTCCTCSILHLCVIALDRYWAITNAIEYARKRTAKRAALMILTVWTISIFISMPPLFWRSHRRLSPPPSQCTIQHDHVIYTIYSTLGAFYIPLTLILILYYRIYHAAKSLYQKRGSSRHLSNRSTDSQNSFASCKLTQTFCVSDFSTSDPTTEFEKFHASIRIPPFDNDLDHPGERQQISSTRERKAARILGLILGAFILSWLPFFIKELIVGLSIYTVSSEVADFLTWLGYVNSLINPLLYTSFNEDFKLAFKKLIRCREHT
Histamine H4 receptor (Homo sapiens), sequence (Q9H3N8 whole entry): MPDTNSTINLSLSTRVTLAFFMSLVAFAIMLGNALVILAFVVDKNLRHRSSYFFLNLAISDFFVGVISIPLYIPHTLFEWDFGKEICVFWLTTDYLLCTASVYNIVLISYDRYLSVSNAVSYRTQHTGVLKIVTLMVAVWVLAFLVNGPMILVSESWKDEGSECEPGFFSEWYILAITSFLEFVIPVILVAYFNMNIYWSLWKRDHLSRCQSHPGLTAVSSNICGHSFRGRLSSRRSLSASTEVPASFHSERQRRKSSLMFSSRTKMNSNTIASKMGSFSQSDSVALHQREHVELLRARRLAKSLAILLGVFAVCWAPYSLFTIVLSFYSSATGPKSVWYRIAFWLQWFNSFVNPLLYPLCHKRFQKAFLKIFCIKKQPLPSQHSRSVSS
5-hydroxytryptamine receptor 5A (Homo sapiens), sequence (P47898 whole entry): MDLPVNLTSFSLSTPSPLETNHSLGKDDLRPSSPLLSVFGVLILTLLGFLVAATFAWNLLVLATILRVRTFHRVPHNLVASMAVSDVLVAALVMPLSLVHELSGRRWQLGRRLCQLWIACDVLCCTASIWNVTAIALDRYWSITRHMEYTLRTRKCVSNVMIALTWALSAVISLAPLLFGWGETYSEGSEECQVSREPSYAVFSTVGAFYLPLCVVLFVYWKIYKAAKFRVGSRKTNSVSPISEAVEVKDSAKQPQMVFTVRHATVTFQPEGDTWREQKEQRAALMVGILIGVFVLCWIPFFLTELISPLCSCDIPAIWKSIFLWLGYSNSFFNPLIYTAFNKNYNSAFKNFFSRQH
5-hydroxytryptamine receptor 1B (Homo sapiens), sequence (P28222 whole entry): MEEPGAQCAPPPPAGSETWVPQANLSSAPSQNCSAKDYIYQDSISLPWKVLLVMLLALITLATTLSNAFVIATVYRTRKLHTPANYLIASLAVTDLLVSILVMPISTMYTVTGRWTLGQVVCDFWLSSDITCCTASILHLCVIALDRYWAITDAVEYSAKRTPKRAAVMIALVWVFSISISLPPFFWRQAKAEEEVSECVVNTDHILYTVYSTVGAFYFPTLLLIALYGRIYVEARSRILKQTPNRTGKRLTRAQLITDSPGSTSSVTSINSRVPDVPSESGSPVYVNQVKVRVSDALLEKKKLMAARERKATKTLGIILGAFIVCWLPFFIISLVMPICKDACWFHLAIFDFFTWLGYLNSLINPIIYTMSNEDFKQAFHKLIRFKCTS

`CN1C[C@H](CNC(=O)OCc2ccccc2)C[C@@H]2c3cccc4c3c(cn4C)C[C@H]21` [METERGOLINE]: the Activity was determined as 4.9 nM in data set [1]; 31 nM in [3]; 123 nM in [4]; 36.9 nM in [5]; 10 nM in [6]; 21.7 nM in data set [7]. Also, the Activity in data set [8] came out at 12.7 nM; in data set [9] it was 1130 nM; in data set [10], 17.7 nM; in data set [11], 104 nM; in [12], 2.6 nM; in [13], 562 nM. In addition, the Activity was 28 nM in [14]; 1270 nM in data set [15]; 9.5 nM in [17]; 14 nM in data set [18]; 15.2 nM in data set [19]; 18.9 nM in data set [20]. Moreover, the Activity in data set [21] is 30 nM; in data set [22], 1660 nM; in data set [23] it was 30 nM; in data set [24], 9 nM; in data set [25], 74 nM; in data set [26], 0.9 nM. For the same compound, the results for the Activity in [27] and in data set [28] were greater than 10 µM and 63.2 nM, respectively. Further, the Drug uptake entry in data set [2] and in [16] was “Active” each time.

The logD is the decadic logarithm of the distribution of all forms, ionised or not, between an organic phase and buffer at a given pH. With `CN1C[C@H](CN[11C](=O)OCc2ccccc2)C[C@@H]2c3cccc4c3c(cn4C)C[C@H]21` [[11C]-METERGOLINE], the fraction unbound at 10 min in data set [29] is less than 0.01. Also, the Drug uptake entry in data set [30] is “Active”; in [31], “Not Active”; in [32] it was 0.3 %ID; in data set [34] it was “Not Active”; in the data set on Brain, 0.01 %ID; in [35], “Not Active”. Besides, the logD in data set [33] turned out to be 3.3. Besides, in [36], the Fu is 0.55%.

The values above are taken from ChEMBL document CHEMBL1275246 (Bioorg Med Chem, 2010).
